Data on 24 molecules can be found in ChEMBL document CHEMBL1149296, “Virtual screening of human 5-aminoimidazole-4-carboxamide ribonucleotide transformylase against the NCI diversity set by use of AutoDock to identify novel nonfolate inhibitors” (J Med Chem, 2004).

The structures appear in SMILES notation. Activity calls are given as the source filed them. No cut-off for these calls is given here.

The assay concerns the target Bifunctional purine biosynthesis protein ATIC (Homo sapiens, UniProt P31939). The assay can be described thus: Inhibition of human AICAR Tfase. In short, it runs like this:
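Human ATIC transformylase activity assay run per the cited earlier method. IC50 measured in a mix of 25 nM ATIC, 50 μM AICAR substrate and 8.5 μM 10-formyltetrahydrofolate cofactor, the cofactor made in-house by a modified literature route. Inhibition mode was also examined with 0.1 mg/mL saponin present.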

Turning to `C[C@@H]1O[C@@H](O[C@H]2C[C@@H](O)[C@]3(CO)[C@H]4[C@H](O)C[C@]5(C)[C@@H](C6=CC(=O)OC6)CC[C@]5(O)[C@@H]4CC[C@]3(O)C2)[C@H](O)[C@H](O)[C@H]1O`, the result was inactive.

On to `O=C(O)C1=C/C(=C/C(c2ccccc2)c2cc(C(=O)O)c(O)c3ccccc23)c2ccccc2C1=O` (stereo not given), for which the IC50 came out at 204 µM.

Molecule `Nc1cccc2cc(S(=O)(=O)Nc3ccc(C(=O)O)cc3)ccc12` registered a half-maximal inhibitory concentration (IC50) of 4.1 µM.

`O=S(=O)(O)c1cc(/N=[N+](\[O-])c2cc(S(=O)(=O)O)c3ccccc3c2)cc2ccccc12` had an IC50 of 7.8 µM.

In the case of `CC1=NN(c2ccc(S(=O)(=O)O)cc2)C(=O)C1/N=N/c1ccc(S(=O)(=O)Nc2ccccc2)c(C)c1` (stereo not given), the half-maximal inhibitory concentration (IC50) was determined as 11.6 µM.

In the case of `Cc1ccc(OS(=O)(=O)c2ccc(/N=N/c3c(C)[nH]n(-c4ccc(Cl)cc4S(=O)(=O)O)c3=O)cc2)cc1`, the IC50 is 3.3 µM.

Regarding `Cc1cc(N)ccc1/N=N/c1cc(S(=O)(=O)O)c2cccc(S(=O)(=O)O)c2c1`, it took 7.6 µM to reach half-maximal inhibition (IC50).

For `CC1CCC2N(C1)CC1C3(O)CC45OC6(O)C(O)CCC4(C)C6CCC5C3(O)CC(O)C13C(C)(O)C23O` (stereo not given), the outcome was inactive.

Consider `Cc1ccc(S(=O)(=O)Nc2cc([N+](=O)[O-])c3scnc3c2)cc1`, for which the IC50 was 36.1 µM.

With `COc1ccc(C(=O)O[C@H]2CC[C@@]3(C)[C@@H]4CC[C@H]5[C@]6(O)C[C@H](O)[C@@]7(O)[C@@H](CN8C[C@@H](C)CC[C@H]8[C@@]7(C)O)[C@]6(O)C[C@@]53O[C@]24O)cc1OC` [VERATRIDINE], the IC50 came to 231 µM.

For `O=C(O)c1cc(C(=O)C(=O)c2cc(C(=O)O)c(O)c3ccccc23)c2ccccc2c1O`, 8.8 µM corresponded to half-maximal inhibition (IC50).

Take `C[C@]12CC[C@H]3[C@@H](CCC4=CC(=O)CC[C@@]43C)[C@@H]1CC[C@@H]2C(=O)COS(=O)(=O)c1ccc(Br)cc1`: half-maximal inhibition (IC50) required 13.9 µM.

With `CC(C)(O)/C=C/C(=O)[C@](C)(O)[C@H]1[C@H](O)C[C@@]2(C)[C@@H]3CC=C4[C@@H](C=C(O)C(=O)C4(C)C)[C@]3(C)C(=O)C[C@]12C`, the outcome was inactive.

For `NS(=O)(=O)c1cccc2cc(/N=N/c3cccc4c(S(=O)(=O)O)cccc34)ccc12`, 0.6 µM corresponded to half-maximal inhibition (IC50) and the Ki was determined as 0.154 µM.

Take `Cc1ccc(S(=O)(=O)N/N=C2/C=C3CC[C@H]4[C@@H]5CC[C@H]([C@H](C)CCCC(C)C)[C@@]5(C)CC[C@@H]4[C@@]3(C)CC2)cc1`: the half-inhibitory concentration (IC50) is 9.6 µM.

Take `C[C@]12CC[C@H]3[C@@H](CCC4=CC(=O)CC[C@@H]43)[C@@H]1CCC2OC1(O)C(=O)c2ccccc2C1=O` (stereo not given in full): the result was inactive.

Molecule `CC(=O)Nc1ccc(S(=O)(=O)Nc2cnc3ccccc3n2)cc1` registered a half-maximal inhibitory concentration (IC50) of 54.7 µM.

For the molecule `Cc1ccc2nc(-c3ccc(NC(=O)c4ccc(N)cc4)c(S(=O)(=O)O)c3)sc2c1`, inhibition was half-maximal at 16.9 µM (IC50).

The molecule `CC1=NN(c2cc(Cl)c(S(=O)(=O)O)cc2Cl)C(=O)C1/N=N/c1ccc(S(=O)(=O)O)cc1` (stereo not given) showed an IC50 of 20.1 µM.

With `C[C@H](CCC(=O)O)[C@H]1CC[C@H]2[C@@H]3CC[C@@H]4C[C@@H](O)CC[C@]4(C)[C@H]3C[C@H](O)[C@]12C`, the result was inactive.

Regarding `CC(CC(=O)O)[C@H]1CC[C@@]2(C)[C@@H]3C(=O)C[C@H]4C(C)(C)[C@@H](O)CC[C@]4(C)[C@H]3C(=O)C[C@]12C` (single isomer, unassigned), the result was inactive.

`CC(C)[C@H](C)/C=C/[C@@H](C)[C@H]1CC[C@H]2C3=CC=C4C[C@@H](O)CC[C@]4(C)[C@H]3CC[C@]12C`: the outcome was inactive.

The molecule `O=S(=O)(O)c1ccc(/N=N/c2ccc(/N=N/c3ccc(O)c4cccc(S(=O)(=O)O)c34)cc2)cc1` registered an IC50 of 11.6 µM.

Regarding `CN1CCN(c2ccc3[nH]c(-c4ccc5[nH]c(-c6ccc(O)cc6)nc5c4)nc3c2)CC1`, the outcome was inactive.

By IC50 is commonly meant the point on the concentration scale where inhibition reaches its midpoint. A word on the Ki: it is the dissociation constant of the complex between target and ligand, obtained from inhibition or displacement. A low value points to higher affinity.
